Assay results from publication PMC5010496 (Cancer research, 2016).

Key:
HMEC-1 endothelial cells = assay: Cell growth assay, HMEC-1; type: cell-based, human; settings: 30 μM peptide, 3 days
Outline: (§1)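 Endothelial cells (1–2 × 10^3/well) were grown in complete medium with 30 μM test peptide or its variant for 3 days at 37 °C, 7.5% CO2. Cell number was read by CellTiter-GLO and expressed as % increase relative to untreated cells.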

[1] = target: IGF1R and αvβ5 integrin complex with Sdc1 (Homo sapiens, UniProt P06756+P08069+P18084); assay: Immunoprecipitation of Sdc1 with competing SSTN peptides; type: binding
Chain of IGF1R and αvβ5 integrin complex with Sdc1 (P08069 31-736 limits assumed): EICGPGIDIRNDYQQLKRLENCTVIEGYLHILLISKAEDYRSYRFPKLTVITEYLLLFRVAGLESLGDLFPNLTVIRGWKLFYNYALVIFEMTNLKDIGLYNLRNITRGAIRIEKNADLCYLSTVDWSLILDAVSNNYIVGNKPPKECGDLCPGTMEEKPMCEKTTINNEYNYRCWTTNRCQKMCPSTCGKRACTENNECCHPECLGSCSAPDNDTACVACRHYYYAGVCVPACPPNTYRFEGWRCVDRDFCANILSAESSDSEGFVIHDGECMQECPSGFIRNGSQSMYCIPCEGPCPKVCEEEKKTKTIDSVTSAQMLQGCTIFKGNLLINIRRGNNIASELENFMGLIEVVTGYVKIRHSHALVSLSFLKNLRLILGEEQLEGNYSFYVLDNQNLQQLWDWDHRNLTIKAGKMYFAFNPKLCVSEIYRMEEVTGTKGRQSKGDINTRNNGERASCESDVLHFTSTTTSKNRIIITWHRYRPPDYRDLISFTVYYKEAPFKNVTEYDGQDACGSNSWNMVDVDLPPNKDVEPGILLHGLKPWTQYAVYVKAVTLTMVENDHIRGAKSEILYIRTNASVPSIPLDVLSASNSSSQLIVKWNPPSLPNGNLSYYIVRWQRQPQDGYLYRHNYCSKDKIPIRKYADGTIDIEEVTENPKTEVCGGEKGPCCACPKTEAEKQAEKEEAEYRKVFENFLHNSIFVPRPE
Chain of IGF1R and αvβ5 integrin complex with Sdc1 (P08069 741-1367 limits assumed): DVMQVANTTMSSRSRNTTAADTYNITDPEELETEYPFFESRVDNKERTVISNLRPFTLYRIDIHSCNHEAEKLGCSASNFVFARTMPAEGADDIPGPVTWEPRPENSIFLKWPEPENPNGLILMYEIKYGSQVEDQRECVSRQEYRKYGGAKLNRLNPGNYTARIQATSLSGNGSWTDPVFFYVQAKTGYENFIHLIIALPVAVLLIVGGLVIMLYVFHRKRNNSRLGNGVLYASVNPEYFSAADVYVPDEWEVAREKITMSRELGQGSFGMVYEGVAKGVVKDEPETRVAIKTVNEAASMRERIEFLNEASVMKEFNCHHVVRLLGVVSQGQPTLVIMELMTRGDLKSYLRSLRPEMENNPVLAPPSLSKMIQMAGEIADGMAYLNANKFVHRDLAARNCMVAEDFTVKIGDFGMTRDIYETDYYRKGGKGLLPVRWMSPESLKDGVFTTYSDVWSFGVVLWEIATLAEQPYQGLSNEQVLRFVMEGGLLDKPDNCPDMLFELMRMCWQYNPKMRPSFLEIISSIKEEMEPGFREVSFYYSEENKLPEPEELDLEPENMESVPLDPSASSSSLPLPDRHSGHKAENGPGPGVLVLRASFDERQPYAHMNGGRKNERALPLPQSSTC
Chain of IGF1R and αvβ5 integrin complex with Sdc1 (P06756 31-889 limits assumed): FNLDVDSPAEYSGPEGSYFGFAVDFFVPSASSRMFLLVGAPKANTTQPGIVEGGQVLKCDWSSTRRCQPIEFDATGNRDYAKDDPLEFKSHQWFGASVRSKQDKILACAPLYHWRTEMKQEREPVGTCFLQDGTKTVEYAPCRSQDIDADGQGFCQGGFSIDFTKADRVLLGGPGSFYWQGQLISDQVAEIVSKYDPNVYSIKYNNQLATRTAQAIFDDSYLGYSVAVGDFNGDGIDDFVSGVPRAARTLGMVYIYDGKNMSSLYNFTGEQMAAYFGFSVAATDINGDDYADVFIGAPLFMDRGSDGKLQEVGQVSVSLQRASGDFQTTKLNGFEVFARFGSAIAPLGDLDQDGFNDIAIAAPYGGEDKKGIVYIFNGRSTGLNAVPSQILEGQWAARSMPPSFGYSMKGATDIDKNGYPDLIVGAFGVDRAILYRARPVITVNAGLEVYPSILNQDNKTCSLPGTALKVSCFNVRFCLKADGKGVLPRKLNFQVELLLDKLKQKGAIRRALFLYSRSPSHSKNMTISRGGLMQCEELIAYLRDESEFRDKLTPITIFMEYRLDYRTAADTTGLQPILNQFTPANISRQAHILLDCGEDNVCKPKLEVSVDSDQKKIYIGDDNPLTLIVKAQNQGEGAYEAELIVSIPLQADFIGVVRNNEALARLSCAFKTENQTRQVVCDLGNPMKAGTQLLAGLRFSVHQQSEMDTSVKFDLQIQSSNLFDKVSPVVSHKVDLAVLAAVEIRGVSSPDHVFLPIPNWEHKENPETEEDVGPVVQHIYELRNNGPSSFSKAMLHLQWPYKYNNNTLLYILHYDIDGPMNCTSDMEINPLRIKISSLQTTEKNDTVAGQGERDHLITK
Chain of IGF1R and αvβ5 integrin complex with Sdc1 (P06756 891-1048 limits assumed): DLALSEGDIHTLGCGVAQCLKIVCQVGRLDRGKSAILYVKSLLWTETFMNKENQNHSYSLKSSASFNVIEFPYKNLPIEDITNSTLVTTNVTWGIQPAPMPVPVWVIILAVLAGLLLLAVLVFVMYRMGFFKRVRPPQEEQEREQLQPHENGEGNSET
Chain of IGF1R and αvβ5 integrin complex with Sdc1 (P18084 24-799): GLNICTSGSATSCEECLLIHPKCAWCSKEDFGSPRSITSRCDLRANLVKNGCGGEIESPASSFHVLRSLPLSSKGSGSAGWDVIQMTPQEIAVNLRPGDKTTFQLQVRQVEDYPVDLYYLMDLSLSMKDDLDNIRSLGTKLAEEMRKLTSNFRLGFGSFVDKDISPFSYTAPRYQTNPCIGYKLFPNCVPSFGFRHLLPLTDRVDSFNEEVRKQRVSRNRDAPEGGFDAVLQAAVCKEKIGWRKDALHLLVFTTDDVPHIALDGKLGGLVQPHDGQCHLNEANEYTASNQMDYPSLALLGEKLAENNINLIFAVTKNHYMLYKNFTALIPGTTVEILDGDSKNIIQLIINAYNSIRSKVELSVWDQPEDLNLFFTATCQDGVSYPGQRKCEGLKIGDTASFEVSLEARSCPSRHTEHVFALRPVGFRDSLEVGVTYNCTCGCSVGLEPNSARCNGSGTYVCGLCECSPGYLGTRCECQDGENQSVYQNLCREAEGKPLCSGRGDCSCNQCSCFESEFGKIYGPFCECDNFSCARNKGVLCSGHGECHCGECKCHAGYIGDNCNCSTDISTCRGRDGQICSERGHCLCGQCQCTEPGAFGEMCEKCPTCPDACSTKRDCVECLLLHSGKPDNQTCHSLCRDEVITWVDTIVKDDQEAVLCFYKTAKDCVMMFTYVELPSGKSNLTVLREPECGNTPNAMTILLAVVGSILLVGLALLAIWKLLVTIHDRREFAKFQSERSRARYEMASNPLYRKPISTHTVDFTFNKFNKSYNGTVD
Outline: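 CAG cell lysates from suspension culture were immunoprecipitated with isotype-matched control mIgG1 or mAbs to Sdc1 (B-A38), αvβ5 integrin (P1F6) and/or IGF1R (JBW902), in the presence of test peptide (1 μM) or a variant peptide (1, 3 or 10 μM). Precipitates were probed for Sdc1, IGF1R and αvβ5 integrin.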

HUVEC endothelial cells = assay: Cell growth assay, HUVEC; type: cell-based, human; settings: 30 μM peptide, 3 days, Sdc1-positive HUVEC
Outline: as §1

[2] = system: CAG, RPMI-8226, KMS-12, U266, MM.1R myeloma cells; assay: Cell growth assay, human myeloma cells; type: cell-based; settings: three-day growth assay, relative to SSTNIGF1R
Outline: (§2)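 Myeloma cells (2.5 × 10^4/well) were grown in RPMI 1640 with 4 mM L-glutamine, 10% FBS and 0.05 mM β-mercaptoethanol; CAG cells also received 40 μg/mL Geneticin. Cells were grown with 30 μM test peptide or its variant for 3 days at 37 °C, 7.5% CO2. Cell number was read by CellTiter-GLO as % increase relative to untreated cells.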

CAG myeloma xenografts = assay: CAG myeloma xenograft growth and tumor angiogenesis in nude mice; type: in vivo, mouse; settings: Alzet pump 3.65 mg/kg/day, 4 weeks
ASK1 = type: cell-based, human; settings: CAG and MM.1R cells, 10 μM
Outline: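 ASK1 or Sdc1 was immunoprecipitated from cell lysates (0.5–1.0 mg input per sample), with or without competing test peptide. Lysis buffer contained protease and phosphatase inhibitors. Blots were probed for co-precipitated ASK1 and Sdc1, total ASK1, and phospho-ASK1 (pThr838/Thr845, pSer83, pSer966/Ser967).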

[3] = system: CAG and MM.1R myeloma cells; assay: Stress and apoptosis marker antibody array, myeloma cells; type: cell-based, human; settings: CAG and MM.1R cells, 30 μM, over 9 hr
P3X63Ag8 myeloma cells = assay: Cell growth assay, mouse myeloma cells; type: cell-based; settings: 30 μM peptide, three-day treatment, complete medium
Outline: as §2

[4] = Peptide stability in mouse serum; type: in vitro ADME; settings: data not shown
[5] = system: MDA-MB-231 breast carcinoma cells; assay: Stress and apoptosis marker antibody array, MDA-MB-231; type: cell-based, human; settings: MDA-MB-231, 30 μM, up to 24 hr; compared with HUVEC response
Outline: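 MDA-MB-231 cells in complete medium were treated with or without 30 μM test peptide for 1, 3, 9 or 24 hr. Whole-cell lysates from equal cell equivalents were run on a stress and apoptosis signalling antibody array. Relative fluorescence at 700 nm was read per target, in two separate experiments.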

[6] = system: UM-SCC47, SCC25, MDA-MB-468, MDA-MB-231, MCF-7 and SKBr3 carcinoma cells; assay: Cell growth assay, head and neck and breast carcinoma cell panel; type: cell-based, human; settings: 3, 10 or 30 μM peptide, 3 days
Outline: (§3)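 Adherent cells (1–2 × 10^3/well) were grown with 3, 10 or 30 μM test peptide for 3 days at 37 °C. Carcinoma lines were kept in DMEM with 4 mM L-glutamine, 10% FBS and penicillin/streptomycin; SCC lines also received 1 μg/mL hydrocortisone. Cell number was read by CellTiter-GLO as % increase relative to untreated cells.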

HUVECs = assay: Stress and apoptosis marker antibody array, HUVEC; type: cell-based, human; settings: 30 μM, 24 hr
[7] = system: MCF10A breast epithelial cells; assay: Cell growth assay, MCF10A; type: cell-based, human; settings: 3, 10 or 30 μM peptide, 3 days
Outline: as §3

HaCaT keratinocytes = assay: Cell growth assay, HaCaT; type: cell-based, human; settings: 3, 10 or 30 μM peptide, 3 days
Outline: as §3

CAG cells = assay: ApoTox-GLO viability/apoptosis and TUNEL assay in CAG cells; type: cell-based, human; settings: 24 hr
Outline: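 CAG cells (2.5 × 10^4/well) were grown in complete medium with 1–30 μM test peptide for 24 hr at 37 °C. Viability and caspase activation/apoptosis were read by ApoTox-GLO as % of untreated cells.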

[8] = Peptide stability in bovine serum; type: in vitro ADME; settings: data not shown
CAG myeloma cells = assay: Caspase3/7-GLO apoptosis assay, CAG; type: cell-based, human
Outline: (§4)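 Myeloma cells in complete medium were pre-treated for 1 hr with JNK inhibitor or DMSO vehicle, then given or not given 30 μM test peptide, for 9 hr total. Caspase 3/7 activity was read by Caspase3/7-GLO luminescence and expressed as fold increase over vehicle alone (set to 1.0).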

HUVEC(Sdc1−) = assay: Cell growth assay, HUVEC isolate lacking Sdc1; type: cell-based, human; settings: 30 μM peptide, 3 days
Outline: as §1

MM.1R myeloma cells = assay: Caspase3/7-GLO apoptosis assay, MM.1R; type: cell-based, human; settings: MM.1R cells
Outline: as §4

[9] = 10 μM SP600125 with SSTNIGF1R, data not shown
[10] = 1 μM JNK-IN-8 with 30 μM SSTNIGF1R, 9 hr

SSTNIGF1R-T: truncated synstatin peptide comprising amino acids 94–119 of Sdc1 (AGEKPEEGEPVLHVEAEPGFTARDKE)
growth of HMEC-1 endothelial cells (HMEC-1 endothelial cells): without effect | disruption of capture of IGF1R and αvβ5 integrin by Sdc1 ([1]; 1, 3 or 10 μM peptide, myeloma cell lysates): disrupts capture of IGF1R and αvβ5 integrin by Sdc1 | fold less effective than SSTNIGF1R at disrupting IGF1R capture by Sdc1 ([1]; myeloma cells, relative to SSTNIGF1R): 3–10 fold | growth of HUVEC endothelial cells (HUVEC endothelial cells): without effect | fold less effective than SSTNIGF1R at causing myeloma cell loss [2]: 3–10 fold | effect on tumor angiogenesis (CAG myeloma xenografts; MECA-32 staining intensity): no significant effect

SSTNIGF1R: peptide that inhibits IGF1R capture by Sdc1; comprised of amino acids 92–119 in mouse Sdc1 (LPAGEKPEEGEPVLHVEAEPGFTARDKE)
growth of HMEC-1 endothelial cells (HMEC-1 endothelial cells): inhibits the growth | growth of HUVEC endothelial cells (HUVEC endothelial cells): inhibits the growth | co-immunoprecipitation of ASK1 with Sdc1 (ASK1): prevented | apoptosis markers (antibody array) [3]: increased phosphorylation of p53 (Ser15), activation of JNK and activation of caspase-3 | growth of mouse myeloma cells (P3X63Ag8 myeloma cells): significantly reduced | activity retained after incubation in mouse serum [4]: retains full activity | reduction of blood vessel density in residual tumors (CAG myeloma xenografts; MECA-32 staining intensity): over 90% | tumors eradicated (CAG myeloma xenografts; nude mice, CAG tumors, 8 tumors per cohort): 3 of the 8 | apoptosis markers (antibody array) [5]: almost identical apoptotic response | growth of head and neck and breast carcinoma cells [6]: reduced growth | apoptosis markers (antibody array) (HUVECs): Activation of the JNK pathway and caspase-3, and a reduction in levels of IkBα | growth of non-transformed MCF10A breast epithelial cells [7]: unaffected | growth of non-transformed HaCaT keratinocytes (HaCaT keratinocytes): unaffected | apoptosis by TUNEL assay (CAG cells; 30 μM): DNA fragmentation | apoptosis: caspase activation (ApoTox-GLO) (CAG cells; 1–30 μM): executioner caspase activation | cell viability (ApoTox-GLO) (CAG cells; 1–30 μM): significant loss of viability | activity retained after incubation in bovine serum [8]: retains full activity | increase in caspase 3/7 activity relative to vehicle (CAG myeloma cells; 30 μM SSTNIGF1R alone, 9 hr): ~5 fold | growth of HUVEC isolate lacking Sdc1 (HUVEC(Sdc1−)): insensitive

Oc1c2ccccc2c2c3c(cccc13)N=N2 [SP600125]
block of SSTNIGF1R-induced caspase 3/7 activation (CAG myeloma cells; [9]): Near identical results | block of SSTNIGF1R-induced caspase 3/7 activation (MM.1R myeloma cells; [9]): Near identical results

Cc1cc(NC(=O)c2cccc(NC(=O)/C=C/CN(C)C)c2)ccc1Nc1nccc(-c2cccnc2)n1 [JNK-IN-8]
block of SSTNIGF1R-induced caspase 3/7 activation (CAG myeloma cells; [10]): complete block | block of SSTNIGF1R-induced caspase 3/7 activation (MM.1R myeloma cells; [10]): complete block
